# Hits are enriched below; roughly 3% of the tested compounds scored in any of these assays.
# GRIN3A LBD mod: modulators (binders) of human NR3A ligand-binding domain; NR3A LBD differential scanning fluorimetry, Tm shift; 0% = protein alone, 100% = glycine-bound protein; Tm shift relative to glycine control, % at 25 µM; 340,000 compounds, 2.5% hits;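 active = melting temperature shift of at least 10% of the positive control shift, at one fixed dose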
# Hep lipid drop: hepatic lipid droplet formation modulation; AML12 mouse hepatocytes, oleate lipid droplets, BODIPY imaging; inhibition, % at 6.5 µM; 240,000 compounds, 0.4% hits; AID 1656;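 active = lipid droplet intensity inhibited by at least 50%, with more than 500 cells counted; inconclusive = wells with under 300 cells, treated as cytotoxic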
#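 Assay system: AML12 hepatocytes (mouse); Probe or stimulus: oleic acid at 100 µM to induce lipid droplet formation; Dosing: compound at 6.5 µM only; Schedule: compound with oleate, overnight; Detection: fluorescence imaging, 20x objective, two fields per well; Measure: % inhibition of lipid droplet signal.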
# GASC-1 inh: blocks human GASC-1 demethylase activity | GST-JMJD2C(1-420) H3K9me3 demethylation, DELFIA europium | inhibition, % at 2.35 µM | 330,000 compounds, 0.069% hits;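 active = more than half of a compound's replicate wells show inhibition beyond 50%, single wells judged on their own value; inconclusive = some, but no more than half, of replicates pass 50% inhibition; inactive = no replicate passes 50% inhibition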;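 note: signal counts dimethyl H3K9 product captured on neutravidin plate; 0% = median of DMSO wells and 100% = 0.3 times that DMSO median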
# GC-B act: GC-B (human) receptor activation; P20594; HEK293-GC-B cells, CNP EC30, cGMP TR-FRET; 0% at EC30 CNP, 100% saturating CNP; activation, % at 10 µM; 370,000 compounds, 0.11% hits; AID 1920062;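 active = activation at 10 µM reaching about 35% in either raw or pattern-adjusted values, limit read from the data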
# Target sequence (P20594 whole entry, looked up): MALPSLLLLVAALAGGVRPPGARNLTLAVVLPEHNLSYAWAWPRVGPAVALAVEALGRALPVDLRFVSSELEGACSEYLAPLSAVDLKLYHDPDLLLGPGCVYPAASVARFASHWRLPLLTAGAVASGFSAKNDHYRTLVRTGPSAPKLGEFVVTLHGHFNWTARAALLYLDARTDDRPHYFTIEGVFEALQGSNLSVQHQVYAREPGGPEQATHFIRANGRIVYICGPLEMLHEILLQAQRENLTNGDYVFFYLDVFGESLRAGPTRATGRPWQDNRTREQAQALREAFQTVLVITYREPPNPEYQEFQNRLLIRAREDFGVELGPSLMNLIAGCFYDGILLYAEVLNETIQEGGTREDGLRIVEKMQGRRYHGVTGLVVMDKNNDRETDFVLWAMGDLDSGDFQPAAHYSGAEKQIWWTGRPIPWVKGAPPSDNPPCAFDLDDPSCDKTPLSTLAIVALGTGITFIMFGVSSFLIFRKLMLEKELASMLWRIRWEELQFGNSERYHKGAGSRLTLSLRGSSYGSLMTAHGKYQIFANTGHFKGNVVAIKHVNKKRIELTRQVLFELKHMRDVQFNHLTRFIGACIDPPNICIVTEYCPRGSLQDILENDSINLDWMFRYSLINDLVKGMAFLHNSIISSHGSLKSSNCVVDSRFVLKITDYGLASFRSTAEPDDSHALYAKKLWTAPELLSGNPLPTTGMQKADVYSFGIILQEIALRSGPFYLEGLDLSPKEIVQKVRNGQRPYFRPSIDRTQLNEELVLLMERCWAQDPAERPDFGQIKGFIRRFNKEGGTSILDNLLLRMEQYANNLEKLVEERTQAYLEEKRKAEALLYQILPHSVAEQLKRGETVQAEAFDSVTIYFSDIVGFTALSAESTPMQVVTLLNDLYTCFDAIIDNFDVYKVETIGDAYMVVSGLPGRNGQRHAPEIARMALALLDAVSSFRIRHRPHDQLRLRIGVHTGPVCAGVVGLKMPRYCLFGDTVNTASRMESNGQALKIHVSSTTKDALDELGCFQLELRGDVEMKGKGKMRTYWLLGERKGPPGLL
# NPR1 activator: GC-A (human) enzyme activation. 370,000 compounds, 0.14% hits. HEK293 GC-A cells, cGMP TR-FRET, EC30 ANP; 0% at EC30 ANP, 100% saturating ANP. activation, % at 10 µM. AID 1671463; in the data active = activation above about 40%
# aDG glyco up: alpha-DG glycosylation activation; Pro5-aDG cells, alpha-DG glycosylation AlphaScreen (IIH6); 0% Pro5, 100% B10-LARGE cell signal; activation, % at 10 µM; 360,000 compounds, 0.22% hits;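 active = activation of at least 8% versus controls, or a plate z-score of at least 8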;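 note: Pro5 are CHO cells carrying HIG-tagged alpha-DG that lacks glycosylation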
# Active calls of the source: *; u = inconclusive; x = not tested or not shown.
SMILES,GRIN3A LBD mod,Hep lipid drop,GASC-1 inh,GC-B act,NPR1 activator,aDG glyco up
CN(C)Cc1c(C(=O)N/N=C/c2cccc(OCc3ccc(F)cc3)c2)nnn1-c1nonc1N,2.7,-3.9,4.5,0.7,5.3,-0.1
O=[N+]([O-])c1cccc(-n2cc3ccc([N+](=O)[O-])cc3n2)c1,13.5*,x,-0.4,-6.0,-1.3,0.0
C=CCNC(=O)c1ccccc1NC(=O)c1ccc(Cl)c(S(=O)(=O)Nc2ccccc2)c1,14.3*,x,2.8,5.6,4.7,0.0
COc1cccc(N2CCN(C(=O)c3cc(-c4ccccc4)nc4c3cnn4C(C)C)CC2)c1,-1.5,x,13.4,3.1,7.7,-0.4
CNC(=O)c1nc(C)c(C2(C)CC(c3ccccc3)=NO2)s1 (stereo not drawn),-4.7,-7.7,0.8,0.0,1.3,0.0
COC(=O)[C@]12C[C@H](CC(=O)N3CCCC3)C(=O)N(Cc3ccc4c(c3)OCO4)C1=C[C@H](COCc1ccccc1)O[C@@H]2C,x,x,x,4.5,-1.9,x
CC1CC1C(=O)Nc1nc(-c2ccc(Cl)s2)cs1 (stereo not drawn),-3.2,-0.4,17.0,4.5,50.5*,0.8
CCOc1ccccc1NC(=O)c1cc(C(=O)c2cc(Br)ccc2O)coc1=N,24.9*,1.5,1.3,4.5,-5.2,-0.2
Nn1c(SCC(=O)Nc2ccc3c(c2)OCO3)nnc1-c1ccc(Cl)cc1,17.9*,x,-0.5,0.7,-0.7,-0.1
Cc1cccc2sc(NC(=O)c3ccc(OCC4CCCO4)cc3)nc12 (stereo not drawn),-3.2,7.9,1.3,-9.6,5.6,0.2
COC(=O)c1ccc(COc2ccc(/C=C(\C#N)c3nc4ccccc4[nH]3)cc2OC)o1,7.4,x,3.6,29.2,25.1,-0.2
CN(CCCNC(=O)c1cn(C)c2ccc(S(=O)(=O)N(C)C)cc2c1=O)c1ccccc1,18.2*,2.2,5.4,-3.9,-2.7,0.0
O=C(Cn1c(=O)n2ncnc2c2c3c(sc21)CCCC3)c1ccccc1,-0.7,-15.6,5.1,4.6,13.7,0.1
CCNC(=S)Nc1ccc2c(c1)oc1ccccc12,10.2*,x,-4.7,1.5,2.4,0.2
Cc1cccc(NC(=S)N/N=C/c2cccc([N+](=O)[O-])c2)c1,149.9*,-17.7,-1.5,x,x,0.5
Cc1cc(Nc2cccc(Cl)c2Cl)n2ncnc2n1,-4.0,x,-12.3,39.1*,-1.2,0.0
Cc1nn(-c2ccc(Cl)cc2)c(Cl)c1/C=C(\C#N)C(N)=O,-0.1,-0.2,7.5,5.2,48.7*,0.6
Cc1ccc2[nH]c(=O)c(CN(Cc3cccs3)C(=S)NCc3ccco3)cc2c1,12.5*,-1.0,0.5,1.9,-2.7,0.2
CCN(C[C@H]1N[C@@](CC)(C(=O)OC)[C@H]2C(=O)N(Cc3ccccc3)C(=O)[C@@H]12)C(=O)C1CCCCC1,0.2,x,11.6,2.5,1.7,-0.1
O=C(/C=C/c1cccc([N+](=O)[O-])c1)OC1CCCCC1=O (stereo not drawn),12.0*,0.5,-8.7,-5.9,2.7,-0.1
COC(=O)C1=C(C)N(Cc2ccc(C(F)(F)F)cc2)C(=NCc2ccc(C(F)(F)F)cc2)NC1c1ccccc1 (stereo not drawn),x,x,x,-9.2,-13.2,x
COc1ccc(NC(=O)Nc2ccc3c(c2)N(C)C(=O)CS3)cc1OC,8.5,23.5,11.5,-6.9,1.1,-0.2
COc1ccccc1NC(=O)Nc1nc(CC(=O)Nc2ccc(F)c(F)c2)cs1,33.9*,x,-13.3,-1.2,3.0,0.3
COc1ccc(-n2ncc(C(C)NS(=O)(=O)c3cc(F)ccc3C)c2C)cc1 (stereo not drawn),4.0,-5.8,3.7,-5.9,-5.3,0.4
COC(=O)c1ccc(N=NN2CCCCCC2)cc1,17.5*,-3.4,5.7,-1.9,0.7,0.0
SMILES,GRIN3A LBD mod,Hep lipid drop,GASC-1 inh,GC-B act,NPR1 activator,aDG glyco up
Cc1ccc([C@@H]2[C@@H]3C(=O)N(c4ccccc4)C(=O)[C@@H]3[C@]3(Cc4ccccc4)C(=O)N(CC4CC4)CC(=O)N23)o1,18.0*,-2.4,1.2,4.7,-1.8,0.2
CC(C)c1c(C(=O)N/N=C/c2ccc3c(c2)OCO3)nnn1-c1nonc1N,27.6*,6.7,2.4,0.8,0.4,-0.2
CCN=C1S/C(=C/c2cc(C)n(-c3ccc(Cl)cc3F)c2C)C(=O)N1CC,x,x,x,-23.6,-15.9,x
C=CCNC(=S)NC(=O)c1oc2ccccc2c1C,0.0,1.7,1.9,-2.1,-0.4,0.0
CCC[C@H]1[C@@H](NC(=S)Nc2ccccc2Cl)CC[C@@]23CCCN2C(=O)CCC[C@@H]13,x,x,x,-8.8,-11.5,x
Nc1c(S(=O)(=O)c2ccccc2)c2nc3ccccc3nc2n1/N=C/c1ccco1,12.7*,x,-7.9,-8.1,-7.0,0.9
CCC(C)CNC(=O)CSc1nnc(-c2cccnc2)n1C1CCCCC1 (stereo not drawn),x,x,x,1.9,-1.4,x
CCCN(CCC)S(=O)(=O)c1ccc(C(=O)Nc2nc3c(s2)CCc2ccccc2-3)cc1,9.0,-15.5,x,4.6,2.8,-0.3
NC(=O)COC(=O)c1cccc(NS(=O)(=O)/C=C/c2ccccc2)c1,11.6*,-0.7,11.1,-3.0,0.7,0.0
Cc1nc(NC(=O)/C=C/c2ccccc2)sc1C(=O)Nc1ccc(Cl)cc1,37.6*,x,0.4,7.0,-1.9,-0.4
O=[N+]([O-])c1ccc(NN=Cc2cccc([N+](=O)[O-])c2)cc1,34.0*,x,x,-1.6,-8.1,-0.3
CCNc1c(NS(=O)(=O)c2ccc(OC)c(Cl)c2)c(=O)oc2ccccc12,-1.6,-1.4,-33.6,0.8,-3.7,-0.2
